Assay results from ChEMBL document CHEMBL1148639, “A novel series of potent and selective PDE5 inhibitors with potential for high and dose-independent oral bioavailability” (J Med Chem, 2006).
Converted amounts (≈) assume the structure as drawn.

Assays:
[1] = Selectivity for human PDE5 over canine retinal PDE6
Outline: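 Ratio of IC50s for PDE5 from human corpus cavernosum and cone PDE6 from canine retina. PDE6 came from the 100 000g supernatant of retina homogenate, purified by anion exchange with a NaCl gradient. Activity was read by scintillation proximity assay with cGMP (3:1 unlabeled:3H) at about 1/3 Km, so IC50 = Ki. Buffer was 20 mM Tris-HCl pH 7.4, 5 mM MgCl2 and 1 mg/mL BSA. Incubation ran 30-60 min at 30 °C, keeping turnover below 30%. PDE5 curves spanned 1 nM-10 µM.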

[2] = molecular target: T1, cGMP-specific 3',5'-cyclic phosphodiesterase (Homo sapiens, UniProt O76074)
[3] = Oral bioavailability in human; type: ADME, organism-based; settings: in vivo
[4] = Distribution coefficient, logD of the compound; type: physicochemical; settings: octanol/water
[5] = Ratio of secretory flux to absorptive flux in human Caco-2 cell; type: ADME, cell-based
Outline: (§1)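 Human Caco-2 monolayers were used. Papp = amount transported/(time × surface area × initial concentration). Compounds were tested at 25 µM unless stated otherwise. Efflux ratio = secretory flux ÷ absorptive flux.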

[6] = Apparent permeability in human Caco-2 cell at 25 uM; type: ADME, cell-based; outline: as §1
[7] = Solubility at pH 7.6; type: physicochemical; settings: buffer
Outline: (§2)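 Solid was removed by filtration (with filter-binding check) or double centrifugation. The pH of the soluble fraction was measured, and the solution was diluted in mobile phase and quantified by HPLC or MS. Bulk form was checked by microscopy.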

[8] = Volume of distribution in dog at 0.5 mg/kg; type: ADME, organism-based, Canis lupus familiaris; parameters: dose 0.5 mg/kg; settings: in vivo, read-out: Vdss
Outline: (§3)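 Compound was given intravenously to dogs. Pharmacokinetic parameters, including plasma protein binding, are means of n = 2 animals.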

[9] = Clearance in dog at 0.5 mg/kg; type: ADME, organism-based, Canis lupus familiaris; parameters: dose 0.5 mg/kg; settings: in vivo; outline: as §3
[10] = Plasma protein binding in dog at 0.5 mg/kg; type: ADME, organism-based, Canis lupus familiaris; parameters: dose 0.5 mg/kg; settings: read-out: PPB (converted); outline: as §3
[11] = Half life in dog at 0.5 mg/kg; type: ADME, organism-based, Canis lupus familiaris; parameters: dose 0.5 mg/kg; settings: in vivo; outline: as §3
[12] = Stability in dog liver microsome; type: ADME, Canis lupus familiaris; settings: liver microsomes, read-out: Stability
physchem = settings: octanol/water, pH 7.4
[13] = Solubility at pH 7.4; type: physicochemical; settings: buffer; outline: as §2
[14] = molecular target: T1, cGMP-specific 3',5'-cyclic phosphodiesterase; remark: listed apart in the source
[15] = Tmax in dog at 0.5 mg/kg; type: ADME, organism-based, Canis lupus familiaris; parameters: dose 0.5 mg/kg; settings: in vivo
[16] = Oral bioavailability in dog at 0.5 mg/kg; type: ADME, organism-based, Canis lupus familiaris; settings: in vivo
[17] = Solubility at pH 7.3; type: physicochemical; settings: buffer; outline: as §2
[18] = Solubility at pH 6.95; type: physicochemical; settings: buffer; outline: as §2

CCCOc1ncc(C(C)=O)cc1-c1nc(O)c2nn(C3CCNCC3)c(CC)c2n1
Selectivity ratio [1]: 53

CCc1c2nc(-c3cc(C(C)=O)cnc3OCC(C)C)[nH]c(=O)c2nn1C1CN(C)C1
IC50 [2]: 8.2 nM

CCCOc1ncc(C(C)=O)cc1-c1nc2c(CC)n(C3CN(CC)C3)nc2c(=O)[nH]1
IC50 [2]: 7.1 nM

CCCOc1ncc(C(C)=O)cc1-c1nc2c(CC)n(C3CCN(C)CC3)nc2c(=O)[nH]1
IC50 [2]: 12 nM

CCCCOc1ncc(C(C)=O)cc1-c1nc2c(CC)n(C3CN(C)C3)nc2c(=O)[nH]1
IC50 [2]: 6.4 nM

CCc1c2nc(-c3cc(S(=O)(=O)N4CCN(CC)CC4)cnc3OCCOC)[nH]c(=O)c2nn1Cc1ccccn1
bioavailability [3]: 45%
IC50 [2]: 1.3 nM

CCCOc1ncc(C(C)=O)cc1-c1nc2c(CC)n(C3CNC3)nc2c(=O)[nH]1
logD [4]: 0.3
IC50 [2]: 34 nM

CCCOc1ncc(C(C)=O)cc1-c1nc(=O)c2nn(C3CNC3)c(CCC)c2[nH]1
logD [4]: 0.6
IC50 [2]: 18.2 nM
Selectivity ratio [1]: 26

CCCCOc1ncc(C(C)=O)cc1-c1nc(O)c2nn(C3CCNCC3)c(CC)c2n1
Selectivity ratio [1]: 57

CCCOc1ncc(C(C)=O)cc1-c1nc(O)c2nn(Cc3nccn3C)c(CC)c2n1
IC50 [2]: 2.7 nM
Selectivity ratio [1]: 58

CCCCOc1ncc(C(C)=O)cc1-c1nc2c(CC)n(C3CCN(C)CC3)nc2c(=O)[nH]1
IC50 [2]: 9.1 nM

CCCCOc1ncc(C(C)=O)cc1-c1nc2c(CC)n(C3CCNCC3)nc2c(=O)[nH]1
IC50 [2]: 18 nM

CCCOc1ncc(C(C)=O)cc1-c1nc2c(CC)n(C3CCN(CC)CC3)nc2c(=O)[nH]1
IC50 [2]: 13 nM

CCCOc1ncc(C(C)=O)cc1-c1nc(=O)c2nn(C3CNC3)c(CC)c2[nH]1
Selectivity ratio [1]: 55

CCCc1nn(C)c2c(=O)[nH]c(-c3cc(C(=O)CN4CCOCC4)ccc3OCC)nc12
efflux ratio [5]: 0.8
IC50 [2]: 1.7 nM
Papp at 25 µM [6]: 33 ×10⁻⁶ cm/s

CCCOc1ncc(C(C)=O)cc1-c1nc(O)c2nn(C3CN(C)C3)c(CCC)c2n1
logD [4]: 1.5
IC50 [2]: 14.7 nM
Selectivity ratio [1]: 30

CCCCOc1ncc(C(C)=O)cc1-c1nc2c(CC)n(C3CCN(CC)CC3)nc2c(=O)[nH]1
solubility [7]: 1100 µg/mL (≈ 2360 µM)
Vd [8]: 22 L/kg
clearance [9]: 38 mL/min/kg
efflux ratio [5]: 1
IC50 [2]: 3.6 nM
Papp at 25 µM [6]: 53 ×10⁻⁶ cm/s
fraction unbound [10]: 0.4
half-life [11]: 402 min
half-life [12]: > 120 min
logD (physchem): 1.8

CCCCOc1ncc(C(C)=O)cc1-c1nc(O)c2nn(C3CCN(CC)CC3)c(CC)c2n1
Selectivity ratio [1]: 350

CCCOc1ncc(C(C)=O)cc1-c1nc(O)c2nn(C3CCN(C)CC3)c(CC)c2n1
Selectivity ratio [1]: 37

CCCCOc1ncc(C(C)=O)cc1-c1nc2c(CC)n(C3CNC3)nc2c(=O)[nH]1
IC50 [2]: 21 nM

CCCc1nn(C)c2c(=O)[nH]c(-c3cc(C(C)=O)ccc3OCC)nc12
efflux ratio [5]: 0.7
IC50 [2]: 17 nM
Papp at 25 µM [6]: 43 ×10⁻⁶ cm/s

CCCCOc1ncc(C(C)=O)cc1-c1nc2c(CC)n(C3CN(CC)C3)nc2c(=O)[nH]1
solubility [13]: 390 µg/mL (≈ 889 µM)
IC50 [14]: 5.5 nM
Vd [8]: 13.4 L/kg
clearance [9]: 17.5 mL/min/kg
efflux ratio [5]: 0.9
IC50 [2]: 5.5 nM
Papp at 25 µM [6]: 30 ×10⁻⁶ cm/s
fraction unbound [10]: 0.38
half-life [11]: 540 min
Tmax [15]: 1.4 h
bioavailability [16]: 76%
half-life [12]: 95 min
logD (physchem): 2.8

CCCOc1ncc(C(C)=O)cc1-c1nc(O)c2nn(C3CN(C)C3)c(CC)c2n1
Selectivity ratio [1]: 69

CCCOc1ncc(C(C)=O)cc1-c1nc2c(CC)n(C3CN(C(C)C)C3)nc2c(=O)[nH]1
Vd [8]: 7.8 L/kg
clearance [9]: 13 mL/min/kg
efflux ratio [5]: 0.5
IC50 [2]: 5.2 nM
Papp at 25 µM [6]: 28 ×10⁻⁶ cm/s
fraction unbound [10]: 0.34
half-life [11]: 432 min
Tmax [15]: 1.9 h
bioavailability [16]: 91%
solubility [17]: 170 µg/mL (≈ 388 µM)
half-life [12]: > 120 min
logD (physchem): 2.5

CCCCOc1ncc(C(C)=O)cc1-c1nc(O)c2nn(C3CN(C)C3)c(CC)c2n1
Selectivity ratio [1]: 43

CCCOc1ncc(C(C)=O)cc1-c1nc2c(CC)n(C3CCNCC3)nc2c(=O)[nH]1
IC50 [2]: 7 nM

CCCCOc1ncc(C(C)=O)cc1-c1nc(O)c2nn(C3CN(CC)C3)c(CC)c2n1
Selectivity ratio [1]: 153

CCCOc1ncc(C(C)=O)cc1-c1nc2c(CC)n(C3CN(C)C3)nc2c(=O)[nH]1
logD [4]: 1.2
IC50 [2]: 9.5 nM

CCc1c2nc(-c3cc(C(C)=O)cnc3OCCOC)nc(O)c2nn1CCN1CCOCC1
IC50 [2]: 53 nM
Selectivity ratio [1]: 58

CCCCOc1ncc(C(C)=O)cc1-c1nc2c(CC)n(CCN3CCOCC3)nc2c(=O)[nH]1
IC50 [2]: 2.6 nM
Papp at 25 µM [6]: 37 ×10⁻⁶ cm/s
solubility [17]: < 10 µg/mL
half-life [12]: > 120 min

CCc1c2nc(-c3cc(C(C)=O)cnc3OCC(C)C)nc(O)c2nn1C1CN(C)C1
Selectivity ratio [1]: 84

CCCOc1ncc(C(C)=O)cc1-c1nc(O)c2nn(C3CN(CC)C3)c(CC)c2n1
Selectivity ratio [1]: 61

CCCOc1ncc(C(C)=O)cc1-c1nc(O)c2nn(C3CCN(CC)CC3)c(CC)c2n1
Selectivity ratio [1]: 18

CCCOc1ncc(C(C)=O)cc1-c1nc(O)c2nn(C3CN(C(C)C)C3)c(CC)c2n1
Selectivity ratio [1]: 60

CCCCOc1ncc(C(C)=O)cc1-c1nc(O)c2nn(C3CNC3)c(CC)c2n1
Selectivity ratio [1]: 29

CCCCOc1ncc(C(C)=O)cc1-c1nc(O)c2nn(Cc3nccn3C)c(CC)c2n1
efflux ratio [5]: 1.6
solubility [18]: 6 µg/mL (≈ 13.3 µM)
IC50 [2]: 0.9 nM
Selectivity ratio [1]: 142
Papp at 25 µM [6]: 5 ×10⁻⁶ cm/s
half-life [12]: > 120 min
logD (physchem): 2.6

CCCCOc1ncc(C(C)=O)cc1-c1nc(O)c2nn(C3CCN(C)CC3)c(CC)c2n1
Selectivity ratio [1]: 77
